Legend:
[1] = test system: HeLa; assay: Cytotoxicity against human HeLa P4/R5 cells after 48 hrs by MTT assay; format: cell-based; conditions: read-out: EC50 (the source's name)
Outline: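 Same P4R5 MAGI cell design as the infection assay but without virus; viability read by MTT tetrazolium reduction; each concentration tested in triplicate wells.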

[2] = test system: Human immunodeficiency virus 1; assay: Antiviral activity against HIV1 BaL infected in HeLa P4/R5 cells assessed as reduction of viral infection incubated for 2 hrs followed by incubated in drug-free medium for 46 hrs by single round infection beta-galactosidase reporter gene assay; format: functional, organism-based; conditions: Human immunodeficiency virus 1, BaL
Outline: (§1)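 P4R5 MAGI cells (CD4 and coreceptors, HIV-1 LTR–β-galactosidase reporter) seeded at 1.2 × 10^4 cells/well ~18 h before infection; exposed 2 h at 37 °C to cell-free X4 IIIB or R5 BaL virus with or without compound, washed, cultured 46 h more; β-galactosidase chemiluminescent read-out. Infection reduction relative to untreated; EC50 by regression; triplicate wells; dextran sulfate control.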

[3] = test system: Human immunodeficiency virus 1; assay: Antiviral activity against HIV1 3B infected in HeLa P4/R5 cells assessed as reduction of viral infection incubated for 2 hrs followed by incubated in drug-free medium for 46 hrs by single round infection beta-galactosidase reporter gene assay; format: functional, organism-based; conditions: Human immunodeficiency virus 1, 3B; outline: as §1
[4] = test system: Human immunodeficiency virus 1; assay: Ratio of zidovudine EC50 to compound EC50 for HIV1 3B infected in HeLa P4/R5 cells; format: functional
[5] = test system: Human immunodeficiency virus 1; assay: Antiviral activity against wild type HIV1 clade C 98USMSC5016 clinical isolate infected in PHA-P-stimulated human PBMC assessed as reverse transcriptase activity incubated for 6 hrs followed by incubated in drug-free medium for 6 days by multiround infection assay; format: functional, organism-based; conditions: Human immunodeficiency virus 1, clade C 98USMSC5016
[6] = test system: Human immunodeficiency virus 1; assay: Antiviral activity against NNRTI-resistant HIV1 clade B A-17 clinical isolate infected in PHA-P-stimulated human PBMC assessed as reverse transcriptase activity incubated for 6 hrs followed by incubated in drug-free medium for 6 days by multiround infection assay; format: functional, organism-based; conditions: Human immunodeficiency virus 1, clade B A-17
[7] = test system: Human immunodeficiency virus 1; assay: Ratio of zidovudine EC50 to compound EC50 for HIV1 BaL infected in HeLa P4/R5 cells; format: functional
[8] = test system: Human immunodeficiency virus 1; assay: Ratio of lamivudine EC50 to compound EC50 for HIV1 BaL infected in HeLa P4/R5 cells; format: functional
[9] = test system: Human immunodeficiency virus 1; assay: Antiviral activity against multidrug-resistant HIV1 clade B 4775-5 clinical isolate infected in PHA-P-stimulated human PBMC assessed as reverse transcriptase activity incubated for 6 hrs followed by incubated in drug-free medium for 6 days by multiround infection assay; format: functional, organism-based; conditions: Human immunodeficiency virus 1, clade B 4775-5
[10] = test system: Human immunodeficiency virus 1; assay: Ratio of lamivudine EC50 to compound EC50 for HIV1 3B infected in HeLa P4/R5 cells; format: functional
[11] = test system: Human immunodeficiency virus 1; assay: Antiviral activity against wild type HIV1 clade B 94US3393IN clinical isolate infected in PHA-P-stimulated human PBMC assessed as reverse transcriptase activity incubated for 6 hrs followed by incubated in drug-free medium for 6 days by multiround infection assay; format: functional, organism-based; conditions: Human immunodeficiency virus 1, clade B 94US3393IN

Compound | EC50 [2] | EC50 [3] | CC50 [1] | also measured
CCCCCCCCCCCCCC(=O)NCCCC[C@H](NC(=O)[C@H](CCC(=O)OC[C@H]1O[C@@H](n2cc(C)c(=O)[nH]c2=O)C[C@@H]1F)NC(=O)CCCCCCCCCCCCC)C(=O)O | 29100 nM | 26800 nM | > 108000 nM | –
CCCCCCCCCCCCCC(=O)OC[C@H](NC(C)=O)C(=O)NCCC(=O)N[C@@H](CCC(=O)OC[C@H]1O[C@@H](n2cc(C)c(=O)[nH]c2=O)C[C@@H]1F)C(=O)NCC(=O)O | 6900 nM | 11100 nM | > 119000 nM | –
CCCCCCCCCCCCCC(=O)OC[C@H](NC(C)=O)C(=O)NCCC(=O)N[C@@H](CCC(=O)OC[C@H]1O[C@@H](n2cc(C)c(=O)[nH]c2=O)C[C@@H]1N=[N+]=[N-])C(=O)NCC(=O)O | 86400 nM | 63100 nM | > 116000 nM | –
CC(=O)N[C@@H](CCC(=O)OC[C@H]1O[C@@H](n2cc(C)c(=O)[nH]c2=O)C[C@@H]1F)C(=O)OC[C@H]1O[C@@H](n2cc(C)c(=O)[nH]c2=O)C[C@@H]1N=[N+]=[N-] | 13100 nM | 13500 nM | > 151000 nM | –
CC(=O)N[C@@H](CCC(=O)OC[C@H]1O[C@@H](n2cc(C)c(=O)[nH]c2=O)C[C@@H]1F)C(=O)OC[C@@H]1O[C@H](n2ccc(N)nc2=O)CS1 | 12300 nM | 17000 nM | > 160000 nM | –
CC(=O)N[C@@H](CCC(=O)OC[C@H]1O[C@@H](n2cc(C)c(=O)[nH]c2=O)C[C@@H]1N=[N+]=[N-])C(=O)OC[C@@H]1O[C@H](n2ccc(N)nc2=O)CS1 | 13400 nM | 12000 nM | > 154000 nM | –
Cc1cn([C@H]2C[C@H](N=[N+]=[N-])[C@@H](COC(=O)CC[C@H](NC(=O)CCC(=O)OC[C@H]3O[C@@H](n4cc(C)c(=O)[nH]c4=O)C[C@@H]3F)C(=O)OC[C@@H]3O[C@H](n4ccc(N)nc4=O)CS3)O2)c(=O)[nH]c1=O | 1400 nM | 900 nM | > 107000 nM | Ratio EC50 [4]: 12; IC50 [5]: 22.7 nM; IC90 [5]: 84.5 nM; IC50 [6]: 12.9 nM; IC90 [6]: 28.3 nM; Ratio EC50 [7]: 10; Ratio EC50 [8]: 8; IC50 [9]: 5.9 nM; IC90 [9]: 46 nM; Ratio EC50 [10]: 36; IC50 [11]: 26.7 nM; IC90 [11]: 161 nM
CCCCCCCCCCCCCC(=O)N[C@@H](CCC(=O)O)C(=O)OC[C@H]1O[C@@H](n2cc(C)c(=O)[nH]c2=O)C[C@@H]1F | 7700 nM | 6300 nM | > 51000 nM | –
Cc1cn([C@H]2C[C@H](F)[C@@H](CO)O2)c(=O)[nH]c1=O [ALOVUDINE] | 400 nM | 800 nM | – | IC50 [5]: 2 nM; IC90 [5]: 12.3 nM; IC50 [6]: 26 nM; IC90 [6]: 87.2 nM; IC50 [9]: 107 nM; IC90 [9]: 1060 nM; IC50 [11]: 2 nM; IC90 [11]: 20.4 nM
Nc1ccn([C@@H]2CS[C@H](CO)O2)c(=O)n1 [LAMIVUDINE] | 11300 nM | 32700 nM | – | –
Cc1cn([C@H]2C[C@H](N=[N+]=[N-])[C@@H](CO)O2)c(=O)[nH]c1=O [ZIDOVUDINE] | 14200 nM | 10800 nM | – | IC90 [5]: 34.2 nM; IC90 [6]: 152 nM; IC90 [9]: 10700 nM; IC90 [11]: 21.3 nM

Continued by falling EC50 [2], values first:

EC50 [2] | EC50 [3] | Compound | CC50 [1] | also measured
6900 nM | 10600 nM | CCCCCCCCCCCCCC(=O)NCCCC[C@H](NC(=O)CCNC(=O)[C@H](CCC(=O)OC[C@H]1O[C@@H](n2cc(C)c(=O)[nH]c2=O)C[C@@H]1F)NC(C)=O)C(=O)O | > 121000 nM | –
6500 nM | 6000 nM | CCCCCCCCCCCCCC(=O)N[C@@H](CCC(=O)OC[C@H]1O[C@@H](n2cc(C)c(=O)[nH]c2=O)C[C@@H]1N=[N+]=[N-])C(=O)OC[C@@H]1O[C@H](n2ccc(N)nc2=O)CS1 | > 122000 nM | –
3600 nM | 2400 nM | CCCCCCCCCCCCCC(=O)N[C@@H](CCC(=O)OC[C@H]1O[C@@H](n2cc(C)c(=O)[nH]c2=O)C[C@@H]1F)C(=O)OC[C@H]1O[C@@H](n2cc(C)c(=O)[nH]c2=O)C[C@@H]1N=[N+]=[N-] | > 120000 nM | –
2700 nM | 2000 nM | CCCCCCCCCCCCCC(=O)N[C@@H](CCC(=O)OC[C@H]1O[C@@H](n2cc(C)c(=O)[nH]c2=O)C[C@@H]1F)C(=O)OC[C@@H]1O[C@H](n2ccc(N)nc2=O)CS1 | > 126000 nM | –
800 nM | 2000 nM | Nc1nc(=O)n([C@@H]2CS[C@H](CO)O2)cc1F [EMTRICITABINE] | – | –
300 nM | 600 nM | CCCCCCCCCCCCCC(=O)N[C@@H](CCC(=O)OC[C@@H]1O[C@H](n2ccc(N)nc2=O)CS1)C(=O)OC[C@H]1O[C@@H](n2cc(C)c(=O)[nH]c2=O)C[C@@H]1F | > 38000 nM | –
100 nM | 400 nM | CCCCCCCCCCCCCC(=O)N[C@@H](CCC(=O)OC[C@@H]1O[C@H](n2cc(F)c(N)nc2=O)CS1)C(=O)OC[C@H]1O[C@@H](n2cc(C)c(=O)[nH]c2=O)C[C@@H]1F | > 37000 nM | –
